From ChEMBL document CHEMBL2034961, “Kinase inhibitory potencies and in vitro antiproliferative activities of N-10 substituted pyrrolo[2,3-a]carbazole derivatives” (Bioorg Med Chem Lett, 2012) come the findings set out here.

The structures appear in SMILES notation.

Test [1] has as its target Serine/threonine-protein kinase pim-2 (Homo sapiens) (UniProt Q9P1W9). Put plainly: Inhibition of Pim-2 using RSRHSSYPAGT as substrate assessed as residual activity at 10 uM after 30 mins. An outline of the steps: (§1)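 Each Pim isoform (Pim-1, Pim-2, Pim-3) was assayed in duplicate by a previously published method. Compounds were tested at single concentrations of 10 and 1, and results are given as percent residual kinase activity.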

Test [2] addresses T1, Serine/threonine-protein kinase pim-1 (Homo sapiens, UniProt P11309). In words: Inhibition of Pim-1 using RSRHSSYPAGT as substrate assessed as residual activity at 1 uM after 30 mins. A digest of the protocol:
as §1
Target sequence in this assay (P11309 whole entry, looked up): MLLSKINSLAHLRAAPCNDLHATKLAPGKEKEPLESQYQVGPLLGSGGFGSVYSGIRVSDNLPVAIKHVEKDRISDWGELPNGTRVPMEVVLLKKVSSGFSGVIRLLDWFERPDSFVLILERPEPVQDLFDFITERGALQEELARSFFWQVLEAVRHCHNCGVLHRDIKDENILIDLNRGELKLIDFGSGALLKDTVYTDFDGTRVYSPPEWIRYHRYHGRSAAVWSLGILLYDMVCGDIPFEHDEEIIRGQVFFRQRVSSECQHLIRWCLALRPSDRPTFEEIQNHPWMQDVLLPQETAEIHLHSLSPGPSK

Test [3] can be described thus: Cytotoxicity against human fibroblasts by resazurin reduction test. Type of test: cell-based. As to conditions: Fibroblast. An outline of the steps: (§2)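 Antiproliferative effect read by resazurin reduction. Cells were a human fibroblast primary culture, PA1 (ovarian carcinoma), and PC3 and DU145 (prostatic carcinoma).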
(Resazurin is reduced to fluorescent resorufin, in cell work by metabolically active cells.)

Test [4] has as its target T2, Serine/threonine-protein kinase pim-3 (Homo sapiens, UniProt Q86V86). Put plainly: Inhibition of Pim-3 using RSRHSSYPAGT as substrate after 30 mins. An outline of the steps: (§3)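 Kinase assays on each Pim isoform were run in duplicate by a previously published method.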
Test [5] deals with T1, Serine/threonine-protein kinase pim-1. Put plainly: Inhibition of Pim-1 using RSRHSSYPAGT as substrate after 30 mins. A digest of the protocol:
as §3
Target sequence in this assay (P11309 whole entry): as the sequence (P11309 whole entry, looked up) above

Another test has as its system PA-1. Put plainly: Cytotoxicity against human PA1 cells by resazurin reduction test. Type of test: functional, cell-based. A digest of the protocol: as §2
Test [6] addresses T2, Serine/threonine-protein kinase pim-3. In words: Inhibition of Pim-3 using RSRHSSYPAGT as substrate assessed as residual activity at 10 uM after 30 mins. An outline of the steps:
as §1

The subject of the next test is PC-3. In words: Cytotoxicity against human PC3 cells by resazurin reduction test. Type of test: functional, cell-based. An outline of the steps:
as §2

In test [7] the target is T2, Serine/threonine-protein kinase pim-3. Put plainly: Inhibition of Pim-3 using RSRHSSYPAGT as substrate assessed as residual activity at 1 uM after 30 mins. An outline of the steps: as §1
Test [8] deals with Serine/threonine-protein kinase pim-2 (Homo sapiens) (UniProt Q9P1W9). In words: Inhibition of Pim-2 using RSRHSSYPAGT as substrate assessed as residual activity at 1 uM after 30 mins. A digest of the protocol: as §1
Sequence of Serine/threonine-protein kinase pim-2 (Homo sapiens) (Q9P1W9 whole entry, looked up, canonical isoform): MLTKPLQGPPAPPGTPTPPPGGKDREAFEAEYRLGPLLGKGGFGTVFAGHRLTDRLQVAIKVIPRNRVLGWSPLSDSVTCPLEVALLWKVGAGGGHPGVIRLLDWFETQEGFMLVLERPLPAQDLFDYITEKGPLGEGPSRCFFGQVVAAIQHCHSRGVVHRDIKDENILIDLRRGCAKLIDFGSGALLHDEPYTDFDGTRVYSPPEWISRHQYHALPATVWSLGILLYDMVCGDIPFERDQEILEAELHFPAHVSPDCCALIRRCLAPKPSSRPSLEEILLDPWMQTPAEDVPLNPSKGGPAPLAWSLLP
The target in test [9] is T1, Serine/threonine-protein kinase pim-1. Put plainly: Inhibition of Pim-1 using RSRHSSYPAGT as substrate assessed as residual activity at 10 uM after 30 mins. An outline of the steps:
as §1
Target sequence in this assay (P11309 whole entry, looked up): as the sequence (P11309 whole entry, looked up) above

The next test has as its system DU-145. In words: Cytotoxicity against human DU145 cells by resazurin reduction test. Format: functional, cell-based. An outline of the steps: as §2

For `CC(C)(C)OC(=O)NCCCCn1c2ccccc2c2ccc3c(C=O)c[nH]c3c21`, the Activity in [1] worked out at 54%; in test [2], 23%; in test [6], 3%; in [7], 16%; in test [8], 97%; in test [9] it was 4%. Moreover, the IC50 in test [3] stood at 17.3 µM; in [4], 0.2 µM; in [5] it was 0.47 µM; in the test with PA-1, 14.9 µM; in the test with PC-3 it was 13.1 µM; with DU-145 it was 12.2 µM.

For the compound `N#CCCCCn1c2ccccc2c2ccc3c(C=O)c[nH]c3c21`, the Activity in test [1] was determined as 40%; in [2], 3%; in [6], 2%; in test [7] it was 3%; in test [8], 32%; in test [9], 1%. For the same compound, the half-maximal inhibitory concentration (IC50) amounted to 14.5 µM in test [3]; 0.041 µM in [4]; 0.046 µM in [5]; 8 µM with PA-1; 16 µM in the test on PC-3; 20 µM with DU-145.

Regarding `CN(C)CCCCn1c2ccccc2c2ccc3c(C=O)c[nH]c3c21`, the Activity came out at 22% in [1]; 24% in test [2]; 1% in [6]; 7% in [7]; 74% in [8]; 10% in test [9]. Besides, the IC50 in test [3] is 0.63 µM; in test [4], 0.08 µM; in [5] it was 0.075 µM; with PA-1, 0.486 µM; in the test with PC-3 it was 0.65 µM; in the test with DU-145 it was 0.96 µM.

Usually IC50 stands for the point on the concentration scale where inhibition reaches its midpoint.
